Activity calls are given as the source filed them. The rule behind the calls is not given here.

The subject of experiment [1] is MDA-MB-231. In words: Inhibition of cell migration of human MDA-MB-231 cells at 10 uM incubated for 48 hrs by wound healing assay. The format is functional, cell-based. The procedure, abridged:
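MDA-MB-231 monolayer grown overnight to confluence and scratched with a pipette tip. Debris washed off with L15 medium, then cells kept in serum-free L15 with compound (1 and 10 µM) for 48 h. Migration into the wound photographed by phase-contrast microscopy at 0, 24 and 48 h.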

Another experiment concerns the target T1, Interstitial collagenase (Homo sapiens, UniProt P03956).
T1 sequence (P03956 whole entry): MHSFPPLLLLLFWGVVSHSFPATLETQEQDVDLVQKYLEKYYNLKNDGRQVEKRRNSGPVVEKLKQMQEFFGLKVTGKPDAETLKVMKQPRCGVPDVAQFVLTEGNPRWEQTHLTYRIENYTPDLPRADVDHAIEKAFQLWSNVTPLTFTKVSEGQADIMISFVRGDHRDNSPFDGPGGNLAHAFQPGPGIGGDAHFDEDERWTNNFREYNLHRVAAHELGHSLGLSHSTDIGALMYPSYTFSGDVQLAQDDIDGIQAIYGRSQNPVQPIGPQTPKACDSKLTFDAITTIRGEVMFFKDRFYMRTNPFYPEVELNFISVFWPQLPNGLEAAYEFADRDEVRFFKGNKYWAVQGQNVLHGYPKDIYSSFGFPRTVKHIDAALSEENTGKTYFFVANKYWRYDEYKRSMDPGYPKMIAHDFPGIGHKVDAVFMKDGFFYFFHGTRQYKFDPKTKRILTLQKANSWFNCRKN
In words: Inhibition of human recombinant MMP1 catalytic domain incubated for 20 mins by fluorimetric assay. The procedure, abridged: (§1)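 Diluted recombinant MMP enzyme pre-incubated 20 min at room temperature with varied inhibitor concentrations in 50 mM Tris–HCl, 150 mM NaCl, 5 mM CaCl2, 0.05% Brij-35, pH 7.5; total assay volume 100 µl.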

The target in experiment [2] is T2, 72 kDa type IV collagenase (Homo sapiens, UniProt P08253). In words: Inhibition of human recombinant MMP2 catalytic domain incubated for 20 mins by fluorimetric assay. An outline of the steps: as §1
Target sequence in this assay (P08253 whole entry, the tested form may be a part): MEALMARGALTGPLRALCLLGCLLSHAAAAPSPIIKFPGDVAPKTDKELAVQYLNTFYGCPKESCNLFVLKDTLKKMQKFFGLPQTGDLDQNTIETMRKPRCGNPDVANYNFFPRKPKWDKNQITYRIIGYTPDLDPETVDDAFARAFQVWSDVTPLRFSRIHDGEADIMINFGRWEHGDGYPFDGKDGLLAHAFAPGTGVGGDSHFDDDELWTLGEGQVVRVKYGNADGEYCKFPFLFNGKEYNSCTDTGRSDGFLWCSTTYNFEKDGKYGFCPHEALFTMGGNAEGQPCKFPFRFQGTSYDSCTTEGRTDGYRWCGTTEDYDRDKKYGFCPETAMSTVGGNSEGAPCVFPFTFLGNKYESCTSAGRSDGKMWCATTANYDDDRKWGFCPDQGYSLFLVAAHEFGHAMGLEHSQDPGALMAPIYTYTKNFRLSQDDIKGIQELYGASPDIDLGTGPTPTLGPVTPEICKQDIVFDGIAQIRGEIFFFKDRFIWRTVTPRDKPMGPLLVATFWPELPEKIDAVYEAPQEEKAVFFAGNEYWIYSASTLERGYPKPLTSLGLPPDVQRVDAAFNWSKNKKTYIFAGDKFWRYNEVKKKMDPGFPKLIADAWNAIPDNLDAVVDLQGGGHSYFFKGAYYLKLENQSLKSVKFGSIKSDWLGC
For experiment [3], the target named is T3, Stromelysin-1 (Homo sapiens, UniProt P08254). Kind of experiment: Inhibition of human recombinant MMP3 catalytic domain incubated for 20 mins by fluorimetric assay. An outline of the steps: as §1
T3 sequence (P08254 whole entry, the tested form may be a part): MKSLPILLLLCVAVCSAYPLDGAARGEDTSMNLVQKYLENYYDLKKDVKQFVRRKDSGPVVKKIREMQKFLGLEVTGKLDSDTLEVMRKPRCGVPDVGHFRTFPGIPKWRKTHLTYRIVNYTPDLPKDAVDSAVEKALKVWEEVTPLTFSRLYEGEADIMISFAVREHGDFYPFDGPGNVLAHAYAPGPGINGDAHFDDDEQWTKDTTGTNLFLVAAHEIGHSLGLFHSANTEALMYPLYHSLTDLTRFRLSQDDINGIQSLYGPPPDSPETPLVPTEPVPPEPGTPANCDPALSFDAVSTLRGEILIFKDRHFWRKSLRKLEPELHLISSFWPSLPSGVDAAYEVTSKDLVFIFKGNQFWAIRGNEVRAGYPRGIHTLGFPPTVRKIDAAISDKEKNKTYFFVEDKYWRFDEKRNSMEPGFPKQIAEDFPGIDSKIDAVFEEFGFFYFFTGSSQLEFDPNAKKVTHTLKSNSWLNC
The target in experiment [4] is T4, Matrix metalloproteinase-9 (Homo sapiens, UniProt P14780). In words: Inhibition of human recombinant MMP9 catalytic domain incubated for 20 mins by fluorimetric assay. The procedure, abridged:
as §1

Experiment [5] deals with T5, Macrophage metalloelastase (Homo sapiens, UniProt P39900). In words: Inhibition of human recombinant MMP12 catalytic domain incubated for 20 mins by fluorimetric assay. An outline of the steps: as §1
T5 sequence (P39900 whole entry, the tested form may be a part): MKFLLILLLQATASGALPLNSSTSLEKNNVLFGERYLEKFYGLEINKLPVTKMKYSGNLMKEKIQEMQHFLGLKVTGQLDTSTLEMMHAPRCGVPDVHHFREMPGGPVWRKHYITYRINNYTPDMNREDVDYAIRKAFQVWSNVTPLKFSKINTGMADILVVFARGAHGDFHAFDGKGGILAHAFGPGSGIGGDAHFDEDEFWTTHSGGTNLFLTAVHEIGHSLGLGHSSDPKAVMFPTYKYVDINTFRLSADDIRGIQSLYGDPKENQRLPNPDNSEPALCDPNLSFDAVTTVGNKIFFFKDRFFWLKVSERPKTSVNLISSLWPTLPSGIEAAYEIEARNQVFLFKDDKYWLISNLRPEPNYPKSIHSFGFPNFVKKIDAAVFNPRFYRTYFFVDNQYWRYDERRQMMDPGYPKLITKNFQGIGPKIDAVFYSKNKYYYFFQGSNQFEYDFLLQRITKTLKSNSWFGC
For experiment [6], the target named is T6, Collagenase 3 (Homo sapiens, UniProt P45452). Kind of experiment: Inhibition of human recombinant MMP13 catalytic domain incubated for 20 mins by fluorimetric assay. The procedure, abridged: as §1
Experiment [7] concerns the target T7, Interstitial collagenase (Homo sapiens) (UniProt P03956).
T7 sequence (whole entry): T1 sequence (P03956 whole entry)
In words: Inhibition of human recombinant MMP1 catalytic domain at 10 uM incubated for 20 mins by fluorimetric assay. An outline of the steps:
as §1

For experiment [8], the target named is T2, 72 kDa type IV collagenase. Kind of experiment: Inhibition of human recombinant MMP2 catalytic domain at 10 uM incubated for 20 mins by fluorimetric assay. The procedure, abridged:
as §1
Target sequence in this assay (P08253 110-660 limits assumed): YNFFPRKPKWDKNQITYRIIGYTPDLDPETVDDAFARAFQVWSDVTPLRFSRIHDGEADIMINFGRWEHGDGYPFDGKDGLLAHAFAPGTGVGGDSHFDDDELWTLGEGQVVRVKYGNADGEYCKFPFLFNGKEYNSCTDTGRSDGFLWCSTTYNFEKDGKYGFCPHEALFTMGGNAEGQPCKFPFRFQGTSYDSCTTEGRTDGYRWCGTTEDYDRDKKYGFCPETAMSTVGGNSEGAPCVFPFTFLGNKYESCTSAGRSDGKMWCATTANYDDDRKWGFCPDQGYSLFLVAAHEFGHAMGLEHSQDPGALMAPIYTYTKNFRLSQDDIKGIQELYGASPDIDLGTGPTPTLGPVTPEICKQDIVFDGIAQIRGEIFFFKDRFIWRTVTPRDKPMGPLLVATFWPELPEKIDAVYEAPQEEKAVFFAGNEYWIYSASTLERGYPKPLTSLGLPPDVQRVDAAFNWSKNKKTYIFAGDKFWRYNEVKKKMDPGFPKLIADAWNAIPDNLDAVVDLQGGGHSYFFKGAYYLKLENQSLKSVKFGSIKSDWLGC

Experiment [9] has as its target T3, Stromelysin-1. In words: Inhibition of human recombinant MMP3 catalytic domain at 10 uM incubated for 20 mins by fluorimetric assay. An outline of the steps: as §1
Experiment [10] has as its target T4, Matrix metalloproteinase-9. In words: Inhibition of human recombinant MMP9 catalytic domain at 10 uM incubated for 20 mins by fluorimetric assay. The procedure, abridged: as §1
Experiment [11] deals with T5, Macrophage metalloelastase. In words: Inhibition of human recombinant MMP12 catalytic domain at 10 uM incubated for 20 mins by fluorimetric assay. An outline of the steps: as §1
For experiment [12], the target named is T6, Collagenase 3. Kind of experiment: Inhibition of human recombinant MMP13 catalytic domain at 10 uM incubated for 20 mins by fluorimetric assay. An outline of the steps:
as §1

Experiment [13] relates to MDA-MB-231. Kind of experiment: Inhibition of MMP2 protein expression in human MDA-MB-231 cells at 50 uM incubated for 24 hrs by Western blot. The format is functional, cell-based. The procedure, abridged:
(§2)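 MDA-MB-231 cells co-incubated with 20 ng/ml TPA and test compound at 50 µM for 24 h, then lysed. Lysates centrifuged 10000g, 10 min, 4 °C, run on 10% SDS–PAGE, transferred to PVDF, blocked overnight at 4 °C in TBST with 5% skim milk. Probed with anti-MMP-2 and anti-MMP-9 antibodies; GAPDH as loading control.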

In experiment [14] the test system is MDA-MB-231. Kind of experiment: Inhibition of active MMP9 protein expression in human MDA-MB-231 cells at 50 uM incubated for 24 hrs by Western blot. The experiment is classed as functional, cell-based. The procedure, abridged: as §2
A general note: In western blotting, separated proteins are transferred to a membrane and probed.

For experiment [15], the system named is MDA-MB-231. Kind of experiment: Inhibition of pro-MMP9 protein expression in human MDA-MB-231 cells at 50 uM incubated for 24 hrs by Western blot. The experiment is classed as functional, cell-based. The procedure, abridged: as §2
Experiment [16] has as its system MDA-MB-231. In words: Effect on cell proliferation of human MDA-MB-231 cells at 50 uM incubated for 24 hrs. The format is functional, cell-based.

T4 sequence (P14780 whole entry, the tested form may be a part): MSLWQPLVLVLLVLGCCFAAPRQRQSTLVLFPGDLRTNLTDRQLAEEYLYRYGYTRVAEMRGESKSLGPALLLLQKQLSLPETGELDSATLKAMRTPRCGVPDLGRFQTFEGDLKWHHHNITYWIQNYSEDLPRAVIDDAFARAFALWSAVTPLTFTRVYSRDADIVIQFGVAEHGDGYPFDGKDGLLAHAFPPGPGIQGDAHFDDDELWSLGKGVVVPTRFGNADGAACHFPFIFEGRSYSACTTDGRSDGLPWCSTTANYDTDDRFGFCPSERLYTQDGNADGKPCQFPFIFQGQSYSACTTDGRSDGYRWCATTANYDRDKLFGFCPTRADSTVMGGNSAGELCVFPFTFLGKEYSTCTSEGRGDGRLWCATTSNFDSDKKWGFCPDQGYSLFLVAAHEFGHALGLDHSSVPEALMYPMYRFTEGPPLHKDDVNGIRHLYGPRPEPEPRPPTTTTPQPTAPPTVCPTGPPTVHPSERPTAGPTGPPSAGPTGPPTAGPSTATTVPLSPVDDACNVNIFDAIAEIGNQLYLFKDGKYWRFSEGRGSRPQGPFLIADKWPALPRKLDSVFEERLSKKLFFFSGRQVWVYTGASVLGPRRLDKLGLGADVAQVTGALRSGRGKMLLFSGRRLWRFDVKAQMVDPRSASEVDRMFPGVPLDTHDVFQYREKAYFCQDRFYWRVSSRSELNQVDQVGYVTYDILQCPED

As to `COC(=O)[C@@H](Cc1ccc(O)c(O)c1)OC(=O)/C=C/c1ccc(O)c2c1[C@H](C(=O)OC)[C@@H](c1ccc(O)c(O)c1)O2` [DIMETHYL LITHOSPERMATE], the inhibition result in the experiment on MDA-MB-231 [1], with MDA-MB-231 [13] and with MDA-MB-231 [14] was “Active” each time. Also, the IC50 (in general, the midpoint of a concentration-inhibition curve) on Interstitial collagenase turned out to be 8.23 µM; in experiment [2] it was 11.6 µM; at Stromelysin-1 [3], 8.15 µM; in experiment [4], 0.99 µM; in [5], 0.67 µM; on Collagenase 3 [6], 18.5 µM. For the same molecule, the inhibition (in experiment [7]; in experiment [8]; at Stromelysin-1 [9]; in experiment [10]; in experiment [11]; on Collagenase 3 [12]) was more than 30% each time. The inhibition entry with MDA-MB-231 [15] and in the experiment with MDA-MB-231 [16] was “inactive” in each case.

These data come from ChEMBL document CHEMBL2046344, “Natural products as a gold mine for selective matrix metalloproteinases inhibitors” (Bioorg Med Chem, 2012).
